Series [1] has as its system ARPE-19. The experiment in a line: Neuroprotective activity against Fenton reagent-induced hydroxy radical-stimulated cytotoxicity in human ARPE19 cells assessed as cell survival at 1 to 1000 uM preincubated for 1 hr followed by Fenton reagent challenge for 2 hrs by fluorescence-based LIVE/DEAD viability/cytotoxicity assay. Type of series: functional. A digest of the protocol:
(§1)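 After a PBS wash, cells preincubated 1 h at 37 °C in serum-free medium with 1–1000 μM compound. Fenton reagent (Fe2+/H2O2, 100 μM final) then added for 2 h. Stained 15 min at 37 °C with calcein AM 8 μM and EthD-1 16 μM. Fluorescence read at 494/517 and 528/617 nm. % live cells calculated from blank-corrected single-dye controls; dead-cell control 70% ethanol. Mean ± SEM, n = 6.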

Series [2] relates to SH-SY5Y. Nature of the series: Neuroprotective activity against Fenton reagent-induced hydroxy radical-stimulated cytotoxicity in human SH-SY5Y cells assessed as cell survival at 1 to 1000 uM preincubated for 1 hr followed by Fenton reagent challenge for 2 hrs by fluorescence-based LIVE/DEAD viability/cytotoxicity assay. It counts as functional. A digest of the protocol: as §1

Series [3] is described as follows: Metal chelating activity assessed as stoichiometric ratio of compound to Mn2+ ion at 0.1 to 0.5 mM of compound and metal ion mixture after 45 mins by spectrophotometric analysis. Type of series: physicochemical. The note with it: 0.75 h, 500 µM. A digest of the protocol: (§2)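 Job continuous-variation method at 23 °C. Compound dissolved in acetonitrile, then diluted to 0.1 mM stock in 1 mM acetate pH 6.5. Compound + ion at constant total 0.1–0.5 mM with varied mole fraction. After 45 min equilibration, UV absorbance scanned 210–310 nm. Stoichiometry taken from the intersection of lines. Mean ± SD, n = 3.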

Series [4] in a line: Metal chelating activity assessed as stoichiometric ratio of compound to Zn2+ ion at 0.1 to 0.5 mM of compound and metal ion mixture after 45 mins by spectrophotometric analysis. It counts as physicochemical. The following applies: 0.75 h, 500 µM. A digest of the protocol: as §2
Series [5] has as its system SH-SY5Y. Nature of the series: Neuroprotective activity against Fenton reagent-induced ROS generation in human SH-SY5Y cells assessed as increase in GSH level at 1 mM after 2 hrs by DTNB method. Type of series: functional, cell-based. A digest of the protocol:
(§3)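 Cells grown in 60 or 150 mm dishes and exposed 2 h to Fenton reagent (1 mM H2O2 + 1 mM Fe2+) with or without 1 mM compound in 0.16% DMSO. Intracellular glutathione then measured. Mean ± SEM, n = 6. ANOVA.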

Series [6] relates to ARPE-19. The experiment in a line: Antioxidant activity in human ARPE19 cells assessed as reduction of xanthine oxidase-mediated superoxide generation preincubated for 1 hr followed by xanthine oxidase challenge for 1 hr by MitoSOX staining-based fluorescence analysis. Type of series: functional, cell-based. A digest of the protocol:
(§4)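 Cells washed with PBS, then preincubated 1 h at 37 °C in serum-free medium with 1, 10, 100 or 1000 μM compound, or SOD 25 μg/mL as reference. Xanthine oxidase added (25 mU/mL; ~100 μM superoxide) for 1 h more. After a PBS wash, cells stained with MitoSOX Red (5 μM) for 2 h. Fluorescence read at Ex/Em 510/580 nm.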

The subject of series [7] is ARPE-19. The experiment in a line: Neuroprotective activity against Fenton reagent-induced ROS generation in human ARPE19 cells assessed as increase in GSH level at 1 mM after 2 hrs by DTNB method. Type of series: functional, cell-based. In a few lines:
as §3

Series [8] in a line: Metal chelating activity assessed as stoichiometric ratio of compound to Ca2+ ion at 0.1 to 0.5 mM of compound and metal ion mixture after 45 mins by spectrophotometric analysis. It counts as physicochemical. The following applies: 0.75 h, 500 µM. In a few lines:
as §2

Series [9] can be described thus: Metal chelating activity assessed as stoichiometric ratio of compound to Mg2+ ion at 0.1 to 0.5 mM of compound and metal ion mixture after 45 mins by spectrophotometric analysis. It counts as physicochemical. The note with it: 0.75 h, 500 µM. A digest of the protocol:
as §2

The test system of series [10] is SH-SY5Y. Nature of the series: Neuroprotective activity against Fenton reagent-induced ROS generation-stimulated cytotoxicity in human SH-SY5Y cells assessed as cell viability at 1 mM after 2 hrs by MTS assay. It counts as functional, cell-based. A digest of the protocol: (§5)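 Cells in 96-well format exposed 2 h to Fenton reagent (1 mM H2O2 + 1 mM Fe2+) with or without 1 mM compound in 0.16% DMSO. Viability by MTS assay, normalized to untreated cells without Fenton reagent (100%). Mean ± SEM, n = 4. ANOVA.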

A short description of series [11]: Metal chelating activity assessed as stoichiometric ratio of compound to Cu+ ion at 0.1 to 0.5 mM of compound and metal ion mixture after 45 mins by spectrophotometric analysis. It counts as physicochemical. The following applies: 0.75 h, 500 µM. A digest of the protocol:
as §2

The subject of series [12] is SH-SY5Y. The experiment in a line: Cytotoxicity against human SH-SY5Y cells assessed as reduction in cell viability at 1 mM after 2 hrs by MTS assay. It counts as cell-based. The following applies: 1000 µM. A digest of the protocol:
(§6)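 ARPE-19 grown in DMEM + 4% FBS and SH-SY5Y in EMEM/F12 + 10% FBS, at 37 °C, 5% CO2. Plated at 1 × 10^4 cells/well. Exposed 2 h to 1 mM compound (0.16% DMSO) without oxidant. Viability by MTS. Mean ± SEM, n = 4, ANOVA versus blank control.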
For orientation: Formazan colour is commonly taken as a measure of viable cells.

For series [13], the system named is ARPE-19. The experiment in a line: Neuroprotective activity against Fenton reagent-induced ROS generation-stimulated cytotoxicity in human ARPE19 cells assessed as cell viability at 1 mM after 2 hrs by MTS assay. It counts as functional, cell-based. A digest of the protocol:
as §5

Series [14] is described as follows: Drug uptake in neural retina of C57BL/6 mouse assessed per mg of protein at 80 mg/kg, po administered everyday for 14 days by HPLC-MS analysis. It counts as ADME, organism-based. The following applies: in vivo, 336 h. In a few lines:
(§7)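 C57BL/6 mice fed chow containing 0.05% compound (~80 mg/kg/day average) for 14 days. Perfused with PBS; brain, lens and neural retina homogenized in ice-cold 10 mM acetate pH 4 with internal standard. Extracted with TCA precipitation and chloroform. Analyzed by reverse-phase C18 HPLC.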

Series [15] has as its system SH-SY5Y. Nature of the series: Antioxidant activity in human SH-SY5Y cells assessed as reduction of xanthine oxidase-mediated superoxide generation preincubated for 1 hr followed by xanthine oxidase challenge for 1 hr by MitoSOX staining-based fluorescence analysis. It counts as functional, cell-based. A digest of the protocol: as §4
Series [16] is described as follows: Metal chelating activity assessed as stoichiometric ratio of compound to Fe3+ ion at 0.1 to 0.5 mM of compound and metal ion mixture after 45 mins by spectrophotometric analysis. Type of series: physicochemical. The note with it: 0.75 h, 500 µM. A digest of the protocol: as §2
Series [17] can be described thus: Metal chelating activity assessed as stoichiometric ratio of compound to Cu2+ ion at 0.1 to 0.5 mM of compound and metal ion mixture after 45 mins by spectrophotometric analysis. The note with it: 0.75 h, 500 µM. Type of series: physicochemical. A digest of the protocol: as §2
Series [18] can be described thus: Metal chelating activity assessed as stoichiometric ratio of compound to Fe2+ ion at 0.1 to 0.5 mM of compound and metal ion mixture after 45 mins by spectrophotometric analysis. Type of series: physicochemical. The following applies: 0.75 h, 500 µM. In a few lines:
as §2

Series [19] in a line: Cytotoxicity against human ARPE19 cells assessed as reduction in cell viability at 1 mM after 2 hrs by MTS assay. It counts as cell-based. The following applies: arpe-19, 2 h, 1000 µM. A digest of the protocol:
as §6

Series [20] can be described thus: Drug uptake in lens of C57BL/6 mouse assessed per mg of protein at 80 mg/kg, po administered everyday for 14 days by HPLC-MS analysis. Type of series: ADME, organism-based, Lens of camera-type eye. The note with it: in vivo, 336 h. A digest of the protocol:
as §7

For another series, the system named is Brain. Nature of the series: Drug uptake in brain of C57BL/6 mouse assessed per mg of protein at 80 mg/kg, po administered everyday for 14 days by HPLC-MS analysis. The note with it: in vivo, 336 h. It counts as ADME, organism-based. In a few lines: as §7

Structures are written as SMILES. Calls of active or inactive are those of the source. No cut-off for these calls is given here.

In the case of `COc1nc(N2C(=O)CCC2=O)nc(OC)c1O`, the Activity result with ARPE-19 [1] was “Dose-dependent effect”; with SH-SY5Y [2] it was “Dose-dependent effect”; in the series with ARPE-19 [6], “Dose-dependent effect”; in the series with SH-SY5Y [12] it was “Non-toxic”; in the series on SH-SY5Y [15], “Dose-dependent effect”; in series [19], “Non-toxic”. Further, the Ratio is listed as 2.22 in [3]; 2.01 in series [4]; 0 in series [8]; 0 in series [9]; 2.03 in series [11]; 2.12 in series [16]. Besides, the Ratio came to 2.13 in series [17] and 2.03 in series [18]. Also, the result in the series with SH-SY5Y [5], in the series on ARPE-19 [7], with SH-SY5Y [10] and in the series with ARPE-19 [13] was Active. Moreover, the Drug uptake entry in series [14] and in series [20] was “Active” throughout.

`O=C1CCC(=O)N1c1ncc(O)cn1`: the Activity result in the series with ARPE-19 [1] is “Dose-dependent effect”; with SH-SY5Y [2] it was “Dose-dependent effect”; in the series with ARPE-19 [6] it was “Dose-dependent effect”; with SH-SY5Y [12] it was “Non-toxic”; with SH-SY5Y [15], “Dose-dependent effect”; in series [19], “Non-toxic”. Moreover, the Ratio came to 2.14 in [3]; 1.87 in series [4]; 0 in series [8]; 0 in series [9]; 2.01 in [11]; 2.01 in series [16]. Also, the Ratio in series [17] was 2.28; in series [18], 2.06. For the same compound, the result with SH-SY5Y [5], with ARPE-19 [7], in the series on SH-SY5Y [10] and in the series with ARPE-19 [13] was Active. Moreover, the Drug uptake entry in [14] and in [20] was “Active” throughout.

Consider `Oc1c(I)cc(Cl)c2cccnc12` [CLIOQUINOL], for which the Activity entry in the series on ARPE-19 [1] is “Dose-dependent effect”; in the series with SH-SY5Y [2], “Dose-dependent effect”; in the series with ARPE-19 [6], “Dose-dependent effect”; in the series with SH-SY5Y [12], 20%; with SH-SY5Y [15], “Dose-dependent effect”; in series [19] it was 30%. Further, the outcome in the series on SH-SY5Y [5], in the series on ARPE-19 [7], in the series on SH-SY5Y [10] and in the series on ARPE-19 [13] was Active.

On to `CN(C)S(=O)(=O)N1CC(=O)N(c2ncc(O)cn2)C(=O)C1`, for which the Activity entry with ARPE-19 [1], in the series with SH-SY5Y [2], in the series with ARPE-19 [6] and in the series on SH-SY5Y [15] was “Dose-dependent effect” in each case. Also, the outcome in the series with SH-SY5Y [5], in the series on ARPE-19 [7], in the series with SH-SY5Y [10] and in the series with ARPE-19 [13] was Active. The figures for the Drug uptake (with Brain; in [14]; in series [20]) were 3 ng/mg, “Active” and “Active”, respectively.

`Cc1c(C)c2c(c(C)c1O)CCC(C)(C(=O)O)O2` (centres undefined) [TROLOX]: the Activity entry in the series with ARPE-19 [1] was “Dose-dependent effect”; in the series on SH-SY5Y [2], “Dose-dependent effect”; in the series on ARPE-19 [6], “Dose-dependent effect”; in the series on SH-SY5Y [12], “Non-toxic”; in the series with SH-SY5Y [15] it was “Dose-dependent effect”; in [19], “Non-toxic”. Further, the outcome in the series with SH-SY5Y [5], in the series with ARPE-19 [7], in the series on SH-SY5Y [10] and in the series with ARPE-19 [13] was Active.

With `COc1nc(N2C(=O)CN(S(=O)(=O)N(C)C)CC2=O)nc(OC)c1O`, the figures for the Drug uptake (with Brain; in series [14]; in [20]) were 4 ng/mg, “Active” and “Active”, respectively.

The values above are taken from ChEMBL document CHEMBL3739318, “Orally Bioavailable Metal Chelators and Radical Scavengers: Multifunctional Antioxidants for the Coadjutant Treatment of Neurodegenerative Diseases” (J Med Chem, 2015).
